Sampled rows, rich in hits. Any-hit rate of the full collection: about 4.2%.
TAAR1 agonist = human TAAR1 agonists, primary screen, Fluo-8 calcium fluorescence, CHO RD-HGA16 cells; actives 0.99% (n = 360,000); vehicle wells 0%, saturating PEA agonist 100%; AID 624467, 2012; activation, % at 3 µM;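 active = activation above the mean activation of all test compounds in the run plus 3 SD, cut at about 38% in these data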
Target sequence (Q96RJ0 whole entry, looked up): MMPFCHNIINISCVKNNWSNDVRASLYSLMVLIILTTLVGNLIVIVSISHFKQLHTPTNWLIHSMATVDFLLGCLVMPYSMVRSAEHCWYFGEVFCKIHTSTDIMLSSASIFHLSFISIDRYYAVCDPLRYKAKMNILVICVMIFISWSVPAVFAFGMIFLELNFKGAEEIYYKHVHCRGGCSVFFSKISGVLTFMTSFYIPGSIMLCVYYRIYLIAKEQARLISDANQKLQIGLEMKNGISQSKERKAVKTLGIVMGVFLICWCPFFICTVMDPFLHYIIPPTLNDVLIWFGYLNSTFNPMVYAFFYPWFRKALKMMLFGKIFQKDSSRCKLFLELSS
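Repeats: no replicates (n 1) | Material: CHO-derived RD-HGA16 cells with stable Gα16 and human TAAR1 | Technique: Kinetic Fluo-8 calcium fluorescence | Schedule: 17-24 h seeding, 75 min 37 °C dye, 30 min RT | Evaluation: % activation from peak over basal fluorescence ratio, DMSO-to-PEA scaled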
CHO parental Ca = ATP-evoked calcium signal inhibitors, parental CHO, primary screen, counter-screen for OX1R antagonist project, cell-based, fluorescence, Fluo-8 calcium dye. parental CHO-K1, ATP-induced calcium, Fluo-8 fluorescence. inhibition, % at 5.6 µM. actives 0.63% (n = 330,000). AID 463079, 2010;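 active = inhibition above that plate's mean sample inhibition plus 3 SD, cut at about 26% in these data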
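Assay system – parental CHO cells · Reagent – ATP stimulus · Detection – intracellular calcium via Fluo-8 no-wash fluorescent dye · Evaluation – percent inhibition of ATP-evoked calcium rise, normalized to controls · Controls – ATP wells versus no-ATP DMSO wells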
OX1R antag-1 = OX1R (HCRTR1) antagonists, primary screen, fluorescence, CHO/OX1R cells, Fluo-8 calcium, orexin A; Orexin/Hypocretin receptor type 1 (Homo sapiens), O43613; inhibition, % at 5 µM; actives 0.43% (n = 330,000); Fluo-8 calcium fluorescence; AID 434989, 2010;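 active = inhibition above its plate's threshold, mean inhibition of all tested compounds on the plate plus 3 SD, cut at about 37% in these data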
Target sequence (O43613 whole entry, looked up): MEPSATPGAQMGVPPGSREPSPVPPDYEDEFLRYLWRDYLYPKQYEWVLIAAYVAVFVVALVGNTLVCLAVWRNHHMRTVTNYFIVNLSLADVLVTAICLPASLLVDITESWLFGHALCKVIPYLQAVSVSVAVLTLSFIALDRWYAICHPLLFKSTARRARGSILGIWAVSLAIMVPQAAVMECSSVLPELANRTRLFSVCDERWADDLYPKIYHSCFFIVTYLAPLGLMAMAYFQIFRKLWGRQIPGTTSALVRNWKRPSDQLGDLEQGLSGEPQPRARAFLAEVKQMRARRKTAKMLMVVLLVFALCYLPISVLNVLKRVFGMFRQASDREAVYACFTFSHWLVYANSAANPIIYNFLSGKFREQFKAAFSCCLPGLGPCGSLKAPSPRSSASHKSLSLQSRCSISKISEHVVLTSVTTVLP
GalR3 antagonist = GalR3 antagonists in HEK293 cells, primary screen, cell-based, fluorescence readout. HEK293 GalR3-CNG cAMP membrane potential fluorescence; galR3 body fused to GalR1 C-terminus. inhibition, % at 3 µM. actives 0.44% (n = 360,000). AID 651719, 2012;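 active = inhibition above the screen-wide average plus 3 SD, cut at about 13% in these data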;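 note: forskolin and galanin both at EC90 stimulate the cells; cAMP rise reported by CNG channel membrane potential dye signal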
OX1R antag-2 = antagonists of human orexin 1 receptor (OX1R); OX1R-expressing cells, FRET antagonist read-out; inhibition, % at 6.6 µM; actives 1.8% (n = 330,000); in the data active = inhibition mostly above about 38%, no sharp cut-off; inactive = mostly below about 40%
TAAR1 antag = human TAAR1 antagonists, primary screen, Fluo-8 calcium fluorescence, CHO RD-HGA16 cells. Trace amine-associated receptor 1 (Homo sapiens), Q96RJ0. actives 1.5% (n = 360,000). inhibition, % at 3 µM. antagonist;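 active = inhibition above a per-plate cutoff, the mean inhibition of test compounds on that plate plus 3 SD, cut at about 49% in these data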
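Assay system: CHO-derived RD-HGA16 cells stably expressing human TAAR1 plus Gα16. Timing: 140 s kinetic read after compound, 140 s after agonist. Technique: kinetic Fluo-8 calcium fluorescence measurement. Measure: % inhibition of agonist calcium response.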
OX1R Fluo8 conf = OX1R (HCRTR1) antagonists, confirmation, fluorescence, CHO/OX1R cells, Fluo-8 calcium, orexin A. shares compounds with OX1R antag-1. orexin A calcium Fluo-8 fluorescence. inhibition, % at 5 µM. actives 38% (n = 1,100). AID 492963, 2010; in the data active = inhibition above about 29%
CHO Ca triplic = ATP-evoked calcium inhibition in parental CHO, counter-screen for OX1R antagonist project, cell-based, fluorescence, CHO-K1, triplicate; shares compounds with OX1R antag-1; ATP-induced calcium, Fluo-8 fluorescence; inhibition, % at 5.6 µM; actives 9.3% (n = 1,100); AID 492965, 2010;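 active = inhibition above a per-plate limit, the mean inhibition of that plate's test compounds plus 3 SD, cut at about 25% in these data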
OX1R HTRF confirm = OX1R (HCRTR1) antagonists, confirmation, cell-based, HTRF; OX1R-expressing cells, HTRF antagonist assay; shares compounds with OX1R antag-2; AID 492964, 2010; inhibition, % at 6.6 µM; actives 49% (n = 1,800); in the data active = inhibition above about 55%;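 note: CHO cells expressing OX1R stimulated with orexin A at about EC80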
CHO-K1 HTRF = signal inhibition in parental CHO-K1 cells, counter-screen for OX1R antagonist project, cell-based, HTRF; shares compounds with OX1R antag-2; HTRF counterscreen; inhibition, % at 6.6 µM; actives 48% (n = 1,800); AID 493232, 2011; in the data active = inhibition above about 17%
TAAR1 ag confirm = human TAAR1 agonists, retest of hits, confirmation, Fluo-8 calcium fluorescence, CHO RD-HGA16 cells; shares compounds with TAAR1 agonist; scaled: DMSO 0%, maximal phenethylamine 100%; activation, % at 3 µM; actives 82% (n = 2,400); AID 651783, 2012;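 active = activation above a cutoff set at the run's mean compound activation plus 3 SD, cut at about 39% in these data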
Ga16 ag counter = nonselective calcium mobilization agonists, CHO-Ga16 cells, counter-screen for hTAAR1 agonist project, cell-based, fluorescence, CHO-Ga16 parental line; shares compounds with TAAR1 agonist; Fluo-8 calcium fluorescence; normalized to maximal ATP response, DMSO zero; activation, % at 3 µM; actives 50% (n = 2,400);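 active = activation above the run cutoff, the mean activation over all tested wells plus 3 SD, cut at about 12% in these data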
TAAR1 desens = TAAR1 desensitization by agonist hits, confirmation, counter-screen for TAAR1 agonist project, cell-based, fluorescence, tachyphylaxis; actives 46% (n = 2,400); AID 651951, 2012; CHO RD-HGA16 hTAAR1, Fluo-8 calcium, beta-PEA response inhibition; inhibition, % at 3 µM; shares compounds with TAAR1 agonist;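 active = inhibition above the run cutoff, the mean inhibition of all test compounds plus 3 SD, cut at about 49% in these data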;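 note: beta-PEA stimulus applied at its EC80; loss of beta-PEA calcium signal after compound pretreatment read as receptor desensitization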
Ga16 antag count = inhibition of ATP-evoked calcium response in CHO-Ga16 cells, counter-screen for TAAR1 agonist project, cell-based, fluorescence. CHO-Ga16 ATP-induced calcium, Fluo-8 fluorescence. inhibition, % at 3 µM. actives 39% (n = 2,400). shares compounds with TAAR1 agonist;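 active = inhibition above the plate's mean compound inhibition plus 3 SD, computed per plate, cut at about 22% in these data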
GalR3 conf = GalR3 antagonist hit confirmation, cell-based, fluorescence, triplicate | AID 652245, 2013 | HEK293 GalR3 CNG cAMP biosensor, membrane potential fluorescence; galR3 fused to GalR1 carboxy tail; challenged with forskolin and galanin at EC90 | actives 59% (n = 1,600) | inhibition, % at 3 µM | shares compounds with GalR3 antagonist;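 active = inhibition above the primary screen's cutoff, the mean inhibition of all screened compounds plus 3 SD, cut at about 13% in these data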
CNG parental = nonspecific cAMP agonists in parental HEK-CNG cells, counter-screen for GalR3 antagonist project, cell-based, fluorescence, high throughput; shares compounds with GalR3 antagonist; HEK293-CNG parental cells, cAMP membrane potential fluorescence; normalised: DMSO wells 0%, forskolin wells 100%; activation, % at 3 µM; actives 10% (n = 1,600); AID 652268, 2013; in the data active = activation above about 1.3%
Numbers stand for hits; . = inactive; / = no result given.

SMILES	TAAR1 agonist	CHO parental Ca	OX1R antag-1	GalR3 antagonist	OX1R antag-2	TAAR1 antag	OX1R Fluo8 conf	CHO Ca triplic	others
Oc1ccc(Cl)cc1C=NCCc1ccccc1	/	.	.	.	.	/	/	/	Ga16 ag counter=.;Ga16 antag count=.
COc1ccc2cc(/C(C)=N/NC(=O)c3cc(C)oc3C)ccc2c1	.	/	/	.	/	.	/	/
COc1ccc(OC)c(/C=N/NC(=O)c2cc3c(OC)cccc3[nH]2)c1	.	.	71	.	101	.	32	.	OX1R HTRF confirm=89;CHO-K1 HTRF=.
CCOc1ccc(CNCCCSc2ncccn2)cc1OC	.	.	.	.	.	.	/	/
COc1ccccc1OCCCCCc1c(C)n[nH]c1C	.	.	.	.	.	.	.	.
COc1ccc(CNC(=O)Cc2nn(C)c(=O)c3ccccc23)cc1	.	.	.	33.7	.	.	.	32.6	GalR3 conf=28.6;CNG parental=.
CS(=O)(=O)N(CC(O)Cn1c2ccccc2c2ccccc21)c1ccccc1 (configuration not stated)	.	.	.	.	49	.	36	.	OX1R HTRF confirm=.;CHO-K1 HTRF=.
CCCCCCCn1c2c(c(=N)c3ccccc31)CCC2	.	.	.	42.0	.	.	.	37.7	GalR3 conf=58.0;CNG parental=7.3
OC(c1cccc(Cl)c1)c1nc(-c2ccccc2)cs1 (configuration not stated)	.	/	/	.	/	.	/	/
Cc1ccc(C(=O)CSC2=C(C#N)C(c3ccco3)CC(=O)N2)c(C)c1 (configuration not stated)	73.9	.	.	.	.	.	38.9	.	TAAR1 ag confirm=48.0;Ga16 ag counter=25.3;TAAR1 desens=.;Ga16 antag count=23.6
O=C(N/N=C/c1cccc([N+](=O)[O-])c1)c1cnccn1	.	.	.	.	106	.	/	/	OX1R HTRF confirm=.;CHO-K1 HTRF=61
COc1ccc(C(=O)OC(C)CN2CCOCC2)cc1OC (configuration not stated)	.	.	.	/	.	.	/	/	GalR3 conf=.;CNG parental=.
O=C(NCC1CCCO1)C(c1cccs1)N(C(=O)c1ccc(-c2ccccc2)[nH]1)C1CCCC1 (configuration not stated)	.	.	.	.	.	.	/	/
COc1ccc(CCNc2c(C)c(C)nc3ncnn23)cc1	.	.	44.8	90.4	.	.	.	76.9	GalR3 conf=89.9;CNG parental=.
Cc1cc(C)c2c(N)c(C(=O)N/N=C/c3cccs3)sc2n1	.	.	53	.	85	.	.	.	OX1R HTRF confirm=95;CHO-K1 HTRF=.
CCOC(=O)c1ccc(NC(=S)N2CCSC2c2ccc(Cl)cc2)cc1 (configuration not stated)	122.6	.	.	.	.	105.2	90.6	73.5	TAAR1 ag confirm=136.5;Ga16 ag counter=93.7;TAAR1 desens=105.9;Ga16 antag count=79.6
CCC(=O)c1ccc(OC(=O)c2ccc(Br)o2)cc1	123.3	.	.	.	.	83.7	37.8	38.9	TAAR1 ag confirm=76.0;Ga16 ag counter=71.0;TAAR1 desens=63.5;Ga16 antag count=50.8
C/C(=N/NC(=O)c1ccncc1)c1cc2ccc(O)cc2oc1=O	89.8	.	.	.	.	.	66.5	54.4	TAAR1 ag confirm=134.0;Ga16 ag counter=152.7;TAAR1 desens=.;Ga16 antag count=.
CCCCOc1ccc(S(=O)(=O)N2CCCCCC2)cc1	.	.	.	.	.	.	.	.
COc1ccc(CCNC(=O)COC(=O)/C=C/c2cccs2)cc1	.	.	.	/	.	.	/	/	GalR3 conf=.;CNG parental=.
CCCCNC(=O)CCC(=O)NNc1nc2ccccc2c2nc(-c3ccccc3)nn12	.	.	.	.	77	.	33	.	OX1R HTRF confirm=92;CHO-K1 HTRF=.
CCN=C1SC(C(=O)Nc2ccc(OCC)cc2)CC(=O)N1CC (configuration not stated)	.	.	.	.	.	.	/	/
O=C(O)c1cccc(NC(=S)NC(NC(=O)c2cccc([N+](=O)[O-])c2)C(Cl)(Cl)Cl)c1 (configuration not stated)	.	.	.	.	.	.	/	/
O=C(CSc1ccc(S(=O)(=O)N2CCOCC2)cn1)Nc1ccc(F)c(F)c1	.	.	.	.	.	.	.	.

Screens as filed in PubChem BioAssay.
